From ChEMBL document CHEMBL1153361, “Synthesis and in vitro characterization of radioiodinatable benzodiazepines selective for type 1 and type 2 cholecystokinin receptors” (J Med Chem, 2009)
Activity calls are given as the source filed them. No cut-off for these calls is given here.

What was measured:
[1] = target: T1, Gastrin/cholecystokinin type B receptor (Homo sapiens, UniProt P32239); assay: (§1) Displacement of [125I](R)-1-(3-iodophenyl)-3-(1-methyl-2-oxo-5-phenyl-2,3-dihydro-1Hbenzo[e][1,4]diazepin-3-yl)urea from human CCK2 receptor expressed in CHO cells by gamma spectrometry; type: cell-based
T1 sequence (P32239 whole entry): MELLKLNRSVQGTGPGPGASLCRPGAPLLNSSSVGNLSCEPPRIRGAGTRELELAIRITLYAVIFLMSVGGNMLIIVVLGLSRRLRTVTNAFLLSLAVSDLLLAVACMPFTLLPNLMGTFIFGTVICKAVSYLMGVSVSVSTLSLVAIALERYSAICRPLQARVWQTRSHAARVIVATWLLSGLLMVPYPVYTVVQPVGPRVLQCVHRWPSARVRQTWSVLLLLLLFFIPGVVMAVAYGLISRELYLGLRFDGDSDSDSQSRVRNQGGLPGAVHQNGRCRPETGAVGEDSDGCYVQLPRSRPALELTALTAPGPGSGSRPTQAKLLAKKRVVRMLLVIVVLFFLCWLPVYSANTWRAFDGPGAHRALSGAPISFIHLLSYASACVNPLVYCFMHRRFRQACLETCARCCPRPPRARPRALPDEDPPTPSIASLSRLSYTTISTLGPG
Summary of the method: (§2)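 Homologous competition in membranes (5–10 µg protein) from CHO cells expressing human receptor. 10 pM radioligand (about 20,000 cpm) plus cold ligand 0–1 µM in KRH with 0.2% BSA and 0.01% soybean trypsin inhibitor, 1 h at room temperature. Filtration, gamma counting. Ki fitted by LIGAND nonlinear least squares. Duplicate/triplicate, ≥3 independent experiments.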

[2] = target: T2, Cholecystokinin receptor type A (Homo sapiens, UniProt P32238); assay: Binding affinity to human CCK1 receptor expressed in CHO cell membrane by saturation binding assay; type: cell membranes
T2 sequence (P32238 whole entry): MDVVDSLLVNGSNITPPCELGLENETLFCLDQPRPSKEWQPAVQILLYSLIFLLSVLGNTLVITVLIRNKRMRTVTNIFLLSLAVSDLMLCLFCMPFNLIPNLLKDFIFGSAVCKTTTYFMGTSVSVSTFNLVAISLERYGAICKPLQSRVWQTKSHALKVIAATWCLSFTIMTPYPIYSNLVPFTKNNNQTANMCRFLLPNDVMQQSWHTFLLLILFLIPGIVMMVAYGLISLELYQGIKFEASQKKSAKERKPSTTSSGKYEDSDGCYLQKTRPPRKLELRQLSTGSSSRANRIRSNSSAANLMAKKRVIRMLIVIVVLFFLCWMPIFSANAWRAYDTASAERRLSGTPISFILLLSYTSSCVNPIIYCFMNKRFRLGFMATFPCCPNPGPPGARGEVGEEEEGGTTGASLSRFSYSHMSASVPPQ
Summary of the method: (§3)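 Membranes (5–10 µg protein) from CHO cells stably expressing human CCK1 or CCK2 receptor, incubated with increasing radioligand in KRH pH 7.4 with 0.2% BSA and 0.01% soybean trypsin inhibitor, 1 h at room temperature. Nonspecific binding taken with 1 µM cold homolog. Filtration, gamma counting. Kd and Bmax fitted in LIGAND.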

[3] = target: T2, Cholecystokinin receptor type A; assay: biochemical
[4] = target: T3, Gastrin/cholecystokinin type B receptor (Homo sapiens) (UniProt P32239); assay: as §1; type: cell-based; details: tested as the 125I-labelled form; summary of the method: as §2
T3 sequence (whole entry): T1 sequence (P32239 whole entry)

[5] = target: T3, Gastrin/cholecystokinin type B receptor (Homo sapiens); assay: Antagonist activity at human CCK2 receptor expressed in CHO cells assessed as inhibition of CCK8-stimulated intracellular calcium response preincubated for 100 seconds before CCK8 challenge; type: functional, cell-based
Summary of the method: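 Fura-2 AM-loaded (5 μM, 30 min, 37 °C) CHO cells stably expressing human receptor, about 2 million per measurement. Cells were pre-incubated 100 s with increasing ligand concentrations, then stimulated with CCK-8 (final 10^-9 M) at 37 °C. Ratiometric read-out with excitation at 340/380 nm and emission at 520 nm, collected over 300 s. Means of 3 independent experiments.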

[6] = target: T3, Gastrin/cholecystokinin type B receptor (Homo sapiens); assay: Displacement of [125I]CCK from CCK2 receptor in human medullary thyroid carcinoma assessed as binding density per mg of tissue by autoradiography; details: tested as the 125I-labelled form
[7] = target: T3, Gastrin/cholecystokinin type B receptor (Homo sapiens); assay: Binding affinity to CCK2 receptor in human gastrointestinal stromal tumor in presence of (R)-1-(3-iodophenyl)-3-(1-methyl-2-oxo-5-phenyl-2,3-dihydro-1Hbenzo[e][1,4]diazepin-3-yl)urea; details: tested as the 125I-labelled form
[8] = target: T3, Gastrin/cholecystokinin type B receptor (Homo sapiens); assay: Agonist activity at human CCK2 receptor expressed in CHO cells assessed as stimulation of intracellular calcium response; type: functional, cell-based
Summary of the method: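 CHO cells stably expressing human receptor, detached non-enzymatically, loaded with 5 μM Fura-2 AM for 30 min at 37 °C in serum-free Ham's F12. About 2 million cells per measurement were stimulated with test ligand (10 pM to 10 μM) at 37 °C. Fluorescence was read with excitation at 340/380 nm and emission at 520 nm over 300 s. Three independent experiments.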

[9] = target: T3, Gastrin/cholecystokinin type B receptor (Homo sapiens); assay: Induction of receptor internalization in YFP-tagged human CCK2 receptor expressed in CHO cells at 100 nM after 90 mins; type: cell-based
Summary of the method: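 CHO cells stably expressing YFP-tagged receptor, grown ≥48 h on coverslips, bound with 100 nM ligand at 4 °C for 90 min in PBS with 0.08 mM CaCl2 and 0.1 mM MgCl2. After washing, cells were warmed to 37 °C for varying times, fixed in 2% paraformaldehyde, and imaged by confocal microscopy for surface versus internal YFP (ex 488, em >505 nm).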

[10] = target: T3, Gastrin/cholecystokinin type B receptor (Homo sapiens); assay: Binding affinity to CCK2 receptor in human gastrointestinal stromal tumor in presence of CCK8; details: tested as the 125I-labelled form
[11] = target: T3, Gastrin/cholecystokinin type B receptor (Homo sapiens); assay: Displacement of [125I]CCK from CCK2 receptor in human muscular layer of gall bladder assessed as binding density per mg of tissue by autoradiography; type: tissue-based; details: tested as the 125I-labelled form
[12] = target: T3, Gastrin/cholecystokinin type B receptor (Homo sapiens); assay: Binding affinity to CCK2 receptor in human gastrointestinal stromal tumor in presence of CCK1 antagonist L364718; details: tested as the 125I-labelled form
[13] = target: T1, Gastrin/cholecystokinin type B receptor; assay: Binding affinity to human CCK2 receptor expressed in CHO cell membrane by saturation binding assay; type: cell membranes; summary of the method: as §3

Row | SMILES | Ki [1] [nM] | Ki [3] [nM] | Activity [4] | Activity [5] | Activity [8] | also measured
1 | CN1C(=O)[C@@H](NC(=O)Nc2cccc([125I])c2)N=C(c2ccccc2)c2ccccc21 | 1 | 174 | – | – | – | Kd [2]: 1.15 nM
2 | CN1C(=O)[C@H](NC(=O)Nc2cccc(I)c2)N=C(c2ccccc2)c2ccccc21 | – | – | Dose-dependent effect | Dose-dependent effect | inactive | Activity (disintegrations/minute) [6]: 602; Activity [7]: inactive; Activity [9]: Active; Activity [10]: inactive; Activity (disintegrations/minute) [11]: 970; Activity [12]: inactive
3 | CN1C(=O)[C@H](NC(=O)Nc2cccc([125I])c2)N=C(c2ccccc2)c2ccccc21 | 537 | 3.72 | – | – | – | Kd [13]: 2.95 nM
4 | CN1C(=O)[C@@H](NC(=O)Nc2cccc(I)c2)N=C(c2ccccc2)c2ccccc21 | – | – | Dose-dependent effect | Dose-dependent effect | inactive | –
